# TAAR1 antag – human TAAR1 antagonism. Q96RJ0. CHO RD-HGA16 TAAR1, Fluo-8 calcium fluorescence, antagonist. inhibition, % at 3 µM. AID 624466. hit rate 1.5% among 360,000;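 active = inhibition above a per-plate cutoff, the mean inhibition of test compounds on that plate plus 3 SD, cut at about 49% in these data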;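 also: 0% = DMSO plus EC80 beta-PEA response and 100% = DMSO alone without agonist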
# Target sequence (Q96RJ0 whole entry, looked up): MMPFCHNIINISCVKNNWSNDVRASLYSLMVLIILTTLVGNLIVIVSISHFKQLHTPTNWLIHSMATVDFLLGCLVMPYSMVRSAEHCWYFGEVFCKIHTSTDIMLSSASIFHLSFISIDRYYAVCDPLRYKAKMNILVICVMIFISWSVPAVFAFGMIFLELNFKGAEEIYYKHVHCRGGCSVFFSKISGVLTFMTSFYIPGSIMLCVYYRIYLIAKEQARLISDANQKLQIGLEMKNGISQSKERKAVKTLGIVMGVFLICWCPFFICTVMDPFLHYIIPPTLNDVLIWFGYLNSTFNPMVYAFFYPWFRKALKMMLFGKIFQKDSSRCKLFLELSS
#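 Assay system: RD-HGA16 CHO cells with stable hTAAR1 and Gα16 / Reagent: EC80 β-phenethylamine stimulus / Doses: 3 µM, single point / Timing: dye loading 75 min at 37 °C, then 30 min room temperature / Measured by: Fluo-8 intracellular calcium dye fluorescence, real-time kinetic reads / Controls: vehicle wells and EC80 agonist wells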
# OX1R antag-1 – blocks the human orexin 1 receptor; CHO/OX1R cells, Fluo-8 calcium fluorescence, orexin A; inhibition, % at 5 µM; hit rate 0.43% among 330,000;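 active = inhibition above its plate's threshold, mean inhibition of all tested compounds on the plate plus 3 SD, cut at about 37% in these data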;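 also: 0% = orexin A challenge wells and 100% = SB-334867-A antagonist wells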
# Target sequence (O43613 whole entry, looked up): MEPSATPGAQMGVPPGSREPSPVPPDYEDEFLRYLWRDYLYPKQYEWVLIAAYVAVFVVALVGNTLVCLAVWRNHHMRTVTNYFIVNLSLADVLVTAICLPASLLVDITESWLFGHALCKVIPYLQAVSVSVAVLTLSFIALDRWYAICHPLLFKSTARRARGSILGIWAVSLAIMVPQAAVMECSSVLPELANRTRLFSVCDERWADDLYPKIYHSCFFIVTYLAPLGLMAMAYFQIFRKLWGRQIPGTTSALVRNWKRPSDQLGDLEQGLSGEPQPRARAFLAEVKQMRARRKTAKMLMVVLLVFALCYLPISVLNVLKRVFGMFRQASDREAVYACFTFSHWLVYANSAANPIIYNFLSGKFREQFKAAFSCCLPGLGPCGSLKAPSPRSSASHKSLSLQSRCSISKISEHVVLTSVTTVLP
# CHO parental Ca – counter-screen: ATP calcium response change in parental CHO cells. parental CHO-K1, ATP-induced calcium, Fluo-8 fluorescence. inhibition, % at 5.6 µM. hit rate 0.63% among 330,000;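 active = inhibition above that plate's mean sample inhibition plus 3 SD, cut at about 26% in these data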;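 also: 0% = ATP-challenged DMSO wells and 100% = DMSO wells without ATP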
#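 Material: parental CHO cells / Compound: single nominal dose of 5.6 µM per compound / Signal: Fluo-8 fluorescence / Replicates: singlicate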
# OX1R antag-2 – antagonists of human orexin 1 receptor (OX1R); inhibition, % at 6.6 µM; hit rate 1.8% among 330,000; OX1R-expressing cells, FRET antagonist read-out; AID 485270; in the data active = inhibition mostly above about 38%, no sharp cut-off; inactive = mostly below about 40%;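 also: 0% = agonist challenge alone and 100% = reference antagonist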
# GPR7 antagonist – blocks human GPR7 receptor signaling; P48145; GPR7-expressing cells, fluorescence antagonist assay; inhibition, % at 4.4 µM; hit rate 1.1% among 290,000; in the data active = inhibition above about 16%, passing the limit was not always enough;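 also: cells stimulated with the agonist NPW; 0% = agonist with vehicle and 100% = vehicle without agonist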
# TAAR1 ag – agonists of human TAAR1. activation, % at 3 µM. hit rate 0.99% among 360,000. CHO RD-HGA16 TAAR1, Fluo-8 calcium fluorescence; vehicle wells 0%, saturating PEA agonist 100%. Q96RJ0;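 active = activation above the mean activation of all test compounds in the run plus 3 SD, cut at about 38% in these data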
#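 Assay system – CHO-derived RD-HGA16 cells with stable Gα16 and human TAAR1 · Compound dosing – one-point dosing at 3 µM (nominal) · Incubation – 17-24 h seeding, 75 min 37 °C dye, 30 min RT · Measured by – kinetic Fluo-8 calcium fluorescence · Control set – DMSO vehicle as 0%, PEA at EC100 as 100% · Repeats – single well for each compound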
# TAAR1 ag conf – confirmation of human TAAR1 agonists; shares compounds with TAAR1 ag; CHO RD-HGA16 TAAR1, Fluo-8 calcium fluorescence; scaled: DMSO 0%, maximal phenethylamine 100%; activation, % at 3 µM; hit rate 82% among 2,400; AID 651783;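 active = activation above a cutoff set at the run's mean compound activation plus 3 SD, cut at about 39% in these data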
# Ga16 ag counter – counter-screen for TAAR1 agonists: nonselective agonists in parental cells; shares compounds with TAAR1 ag; CHO-Ga16 parental, Fluo-8 calcium fluorescence; normalized to maximal ATP response, DMSO zero; hit rate 50% among 2,400; activation, % at 3 µM;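 active = activation above the run cutoff, the mean activation over all tested wells plus 3 SD, cut at about 12% in these data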;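 also: 0% = DMSO wells and 100% = maximal ATP response on the peak over basal ratio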
# TAAR1 desensitize – human TAAR1 agonist that also desensitizes the receptor; CHO RD-HGA16 hTAAR1, Fluo-8 calcium, beta-PEA response inhibition; inhibition, % at 3 µM; shares compounds with TAAR1 ag; hit rate 46% among 2,400;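 active = inhibition above the run cutoff, the mean inhibition of all test compounds plus 3 SD, cut at about 49% in these data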;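 also: beta-PEA stimulus applied at its EC80; loss of beta-PEA calcium signal after compound pretreatment read as receptor desensitization; 0% = DMSO with beta-PEA at EC80 and 100% = DMSO alone without agonist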
# Ga16 nonsel ant – nonselective Ga16 antagonist in TAAR1 agonist counter-screen. shares compounds with TAAR1 ag. CHO-Ga16 ATP-induced calcium, Fluo-8 fluorescence. inhibition, % at 3 µM. hit rate 39% among 2,400. AID 651952;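 active = inhibition above the plate's mean compound inhibition plus 3 SD, computed per plate, cut at about 22% in these data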;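 also: 0% = EC80 ATP with DMSO and 100% = DMSO wells without ATP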
# An asterisk follows results filed as active; nt = no result given. Sampled rows, rich in hits. Any-hit rate of the full collection: about 4.6%.
SMILES,TAAR1 antag,OX1R antag-1,CHO parental Ca,OX1R antag-2,GPR7 antagonist,TAAR1 ag,TAAR1 ag conf,Ga16 ag counter,TAAR1 desensitize,Ga16 nonsel ant
O=C(Nc1cc(Cl)ccn1)C1(c2ccccc2)CC1(Cl)Cl (centres undefined),-31,-43,-28,6,-11,-3,nt,nt,nt,nt
CCOC(=O)CC1C(=O)NCCN1C(=O)c1ccc(Cl)cc1Cl (centres undefined),-2,-9,-7,-7,-4,73*,3,-1,-3,11
CNC(=O)c1ccc(CN(C)C(=O)/C=C/c2ccc(S(=O)(=O)N3CCCCCC3)cc2)cc1,-14,nt,nt,nt,nt,7,nt,nt,nt,nt
CCCCc1c(-c2ccccc2OC)ncn1CCc1cccc(F)c1,43,nt,nt,nt,nt,69*,66*,4,74*,21
Fc1c(F)c(C(F)(F)F)c(F)c(F)c1N/N=C\c1cccs1,75*,22,12,5,-7,92*,70*,86*,71*,80*
CC(C)(CNC(=O)c1ccc(S(=O)(=O)Nc2ccc(Cl)cc2)cc1)N1CCOCC1,21,2,0,-1,nt,65*,45*,19*,28,23*
Cc1ccc(-c2nn(-c3ccccc3)cc2C(=O)Nc2ccc(C)c(S(=O)(=O)N3CCOCC3)c2)cc1,32,-14,-9,7,-3,6,nt,nt,nt,nt
CCCCN(CCCC)c1ccc(C(=O)c2ccccc2C(=O)O)c(O)c1,92*,78*,94*,18,8,107*,38*,39*,64*,57*
O=C(COc1ccc2c3c(c(=O)oc2c1)CCC3)NCc1cccnc1,-10,-16,1,11,-14,0,nt,nt,nt,nt
N=C(N)SCc1ccc(Cl)cc1Cl,32,7,-4,3,4,58*,87*,19*,60*,15
CCOC(=O)c1ccccc1-n1nnnc1C,-24,-11,-13,12,-13,4,nt,nt,nt,nt
c1ccc(C2CNCCc3ccccc32)cc1 (centres undefined),74*,-16,0,0,-3,64*,95*,1,92*,8
Cc1ccc(C(=O)NC2=NCCS2)cc1Cl,nt,nt,nt,nt,-17,nt,nt,nt,nt,nt
Cc1ccc2c(c1)[nH]c1c(=O)n(Cc3ccco3)cnc12,28,-4,10,9,-5,73*,101*,74*,89*,66*
CC1CN(C(=O)c2cc3cc([N+](=O)[O-])ccc3s2)CC(C)O1 (centres undefined),-1,-15,1,45,3,0,nt,nt,nt,nt
Cc1ccc(C)c(OCCC(=O)NNC(=O)c2ccccc2F)c1,-18,0,-4,13,nt,2,nt,nt,nt,nt
COc1ccc(N(C(=O)c2snc(C(N)=O)c2N)C(C(=O)NC2CCCCC2)c2ccc(C)o2)c(OC)c1 (centres undefined),-14,-18,-15,30,21,-1,nt,nt,nt,nt
Nc1ccc(Nc2ccc([N+](=O)[O-])cc2[N+](=O)[O-])cc1,16,-15,0,36,-2,0,nt,nt,nt,nt
Cc1ccccc1CCN(C(=O)c1csnn1)C(C(=O)NC1CCCC1)c1ccco1 (centres undefined),2,-18,-17,40,6,46*,70*,2,31,14
Cc1ccc(OCc2nc(-c3ccccc3)no2)cc1,-15,-10,-10,4,-3,-1,nt,nt,nt,nt
CCc1cc2c(NCCC(=O)O)nc(C)nc2s1,-7,-3,-5,9,-14,49*,104*,47*,13,-2
COc1ccc(C(=O)NNC(=S)NC(=O)c2ccc(OC)cc2)cc1,81*,23,12,7,0,110*,88*,89*,49*,47*
Cc1ccc(NC(=O)CN(C)C2CCCCC2)cc1Br,6,-19,-13,12,18,7,nt,nt,nt,nt
Cc1cccc(C)c1Cn1c(C)c(C(=O)NCc2ccc([N+](=O)[O-])cc2)sc1=O,49*,nt,nt,nt,nt,62*,47*,29*,53*,41*
CCN1CCN(c2cc(SC(C)C)nc(-c3ccc(OC)cc3)n2)CC1,-17,nt,nt,nt,-7,46*,74*,19*,29,5
SMILES,TAAR1 antag,OX1R antag-1,CHO parental Ca,OX1R antag-2,GPR7 antagonist,TAAR1 ag,TAAR1 ag conf,Ga16 ag counter,TAAR1 desensitize,Ga16 nonsel ant
CC(=O)NNC(=S)NC(=O)C(c1ccccc1)c1ccccc1,19,-18,-16,13,-2,49*,28,20*,27,25*
CCC(=O)N/C(=N/c1nc(C)cc(C)n1)Nc1ccccc1,-6,-14,-26,13,19,-3,nt,nt,nt,nt
COC(=O)c1cc(NC(=O)c2ccccc2)c(=O)oc1/C=C/Nc1ccc(Oc2ccccc2)cc1,68*,nt,nt,nt,-9,50*,62*,73*,85*,87*
O=C(COc1ccccc1)NNC(=O)c1cc2ccccc2oc1=O,1,-21,-5,23,-5,45*,72*,3,43,6
O=C(/C=C/c1ccccc1)Nc1cccnc1Oc1ccccc1F,18,-25,-22,6,2,2,nt,nt,nt,nt
O=C(NCCc1ccccc1)c1ccc(Br)o1,27,-9,-17,12,-2,67*,77*,3,40,1
C/C(=N\NC(=O)c1nnn(-c2nonc2N)c1-c1cccs1)c1ccc(O)cc1,-1,3,-4,9,-17,34,nt,nt,nt,nt
CC(/C=C1\SC(=O)N(CCCC(=O)O)C1=O)=C\c1ccccc1,-6,-4,-6,11,-6,4,nt,nt,nt,nt
CN(CCc1ccccn1)C1CC(=O)N(c2ccc(Cl)cc2)C1=O (centres undefined),7,-33,-25,17,-3,68*,17,0,-3,1
C/C(N)=C(/C#N)C(=O)CSc1n[nH]c(-c2ccccc2Br)n1,4,-11,1,12,-9,1,nt,nt,nt,nt
Cc1sc2nc3n(c(=O)c2c1C)CCCCC3,-7,-10,-14,8,-5,-4,nt,nt,nt,nt
Cc1ccc(CS(=O)(=O)c2ncn[nH]2)cc1,13,10,1,19,-13,13,nt,nt,nt,nt
COc1ccc(CN2CCN(C(=O)c3ccc4c(c3)CCC4)CC2)cc1OC,1,-37,0,4,nt,1,nt,nt,nt,nt
O=C(COC(=O)c1n[nH]c2ccccc12)NC1CCCCC1,8,-8,-11,6,nt,2,nt,nt,nt,nt
CNC(=O)c1c(Br)cnn1-c1ccc(C)cc1,4,-5,-15,32,-7,5,nt,nt,nt,nt
